The source made the active and inactive calls. The rule behind the calls is not given here.
How the values were obtained:
Assay type in all cases: functional
[1] = tested on: Radical scavenging activity; assay: Antioxidant activity assessed as DPPH radical scavenging activity for 20 mins by ELISA
Summary of the method: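 Samples in DMSO added to 150 µM DPPH in ethanol, vortexed, incubated 20 min at room temperature, absorbance read at 517 nm. Activity taken from the absorbance difference versus DMSO control; vitamin E and caffeic acid references.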

[2] = Antioxidant activity assessed as ABTS radical scavenging activity after 12 hrs by ELISA; conditions: in the assay text read “after 6 mins” for “after 12 hrs”
Summary of the method: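 ABTS dissolved in water at 7 mM, reacted with 2.45 mM potassium persulfate (final) and left 12 h in the dark at room temperature to form ABTS•+. Radical solution (A734 0.700) added to samples in EtOH, absorbance read after mixing for up to 6 min. IC50 derived; vitamin E reference.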

[3] = Antioxidant activity assessed as superoxide radical anion scavenging activity after 30 mins by microplate reader
Summary of the method: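 Xanthine/xanthine oxidase system: 50 mM potassium phosphate pH 7.8, 1 mM EDTA, 0.04 mM NBT, 0.18 mM xanthine, 250 mU/mL xanthine oxidase plus sample, 30 min at 37 °C in the dark. NBT-formazan read at 560 nm, background from a no-enzyme control subtracted. IC50 derived; BHA reference.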

| Compound | IC50 [2] [µM] | IC50 [3] [µM] | Activity [1] |
| --- | --- | --- | --- |
| COc1cc(/C=C/c2cc3c(c(=O)o2)/C(=C/c2ccc(O)c(O)c2)C(C)(OC)O3)ccc1O (stereo not given) [METHYLINOSCAVIN B] | 13.1 | 38 | inactive |
| COC1(C)Oc2cc(/C=C/c3ccc(O)c(O)c3)oc(=O)c2/C1=C/c1ccc(O)c(O)c1 (stereo not given) [INOSCAVIN B] | – | 95 | inactive |
| VITAMIN E | 6 | – | – |
| COc1ccc(O)c(C(C)(C)C)c1.COc1ccc(O)cc1C(C)(C)C [BUTYLATED HYDROXYANISOLE] | – | 10 | – |

Further compounds by falling IC50 [3], results first:

| IC50 [2] [µM] | IC50 [3] [µM] | Compound | Activity [1] |
| --- | --- | --- | --- |
| – | 78 | CC1=CC(=O)C2(O1)c1c(cc(/C=C/c3ccc(O)c(O)c3)oc1=O)OC2c1ccc(O)c(O)c1 (stereo not given) [INOSCAVIN A] | inactive |
| 11.4 | 40 | COC1(CC(C)=O)Oc2cc(/C=C/c3ccc(O)c(O)c3)oc(=O)c2/C1=C/c1ccc(O)c(O)c1 (stereo not given) [PHELLIGRIDIN F] | inactive |
| 10.7 | 20 | COc1cc(/C=C/c2cc3c(c(=O)o2)C2(OC(C)=CC2=O)C(c2ccc(O)c(O)c2)O3)ccc1O (stereo not given) [METHYLINOSCAVIN A] | inactive |

Reference: ChEMBL document CHEMBL1157264, “Hispidin derivatives from the mushroom Inonotus xeranticus and their antioxidant activity” (J Nat Prod, 2006)
